Measurements of several laboratories.
Compare with care: the assays were run in different laboratories.
Target: Serine/threonine-protein kinase SIK3 (SIK3, Homo sapiens, UniProt Q9Y2K2)

SMILES	assay	conditions	measurement	value
Cc1sc(C(=O)NC2COC2)cc1-n1cc(NC(=O)Nc2c(F)cccc2Cl)cn1	enzyme activity, inhibitor	10 µM	remaining activity	86.9%
CC(C)(C)c1nc2c(s1)c1nc(N)ncc1c1ccc(NS(=O)(=O)c3c(F)cccc3F)c(F)c12	enzyme activity, inhibitor, radiometric	1 µM	remaining activity	98%
COc1cc(/C=C/C(=O)CC(=O)/C=C/c2ccc(O)c(OC)c2)ccc1O	enzyme activity, inhibitor	1 µM	activity vs control	91%
Cc1ccc(C(=O)Nc2ccc(CN3CCN(C)CC3)c(C(F)(F)F)c2)cc1C#Cc1cnc2cccnn12	enzyme activity, inhibitor	23.5 nM	remaining activity	87%
CC(C)(C)c1nc(-c2cccc(NS(=O)(=O)c3c(F)cccc3F)c2F)c(-c2ccnc(N)n2)s1	enzyme activity, inhibitor, radiometric	1 µM	remaining activity	60%
CN(C(=O)c1ccccc1)c1cc(N(C)c2ccc3c(c2)CCc2ccc(C(=O)NCCN4CCOCC4)cc2C3=O)ccc1F	cell-free assay, competition with immobilised ligand	1 µM	remaining binding	74%
O=C(Nc1cnn(-c2csc(C(=O)NC3COC3)c2)c1)Nc1c(F)cccc1Cl	enzyme activity, inhibitor	5 µM	remaining activity	94.5%
O=S(=O)(NC1CCC(c2cc(F)ccc2F)(S(=O)(=O)c2ccc(Cl)cc2)CC1)C(F)(F)F (stereo not drawn)	cell-free assay, competition with immobilised ligand	1 µM	remaining binding	100%
Nc1ncnc2occ(-c3ccc(NC(=O)Nc4cc(C(F)(F)F)ccc4F)cc3)c12	cell-free assay, inhibitor	20 µM	remaining signal	76%
FC(F)(F)Oc1cccc(-c2cnc3ccc(-c4ccncc4)nn23)c1	enzyme activity, inhibitor, radiometric	5 µM	activity vs control	102%
COc1cc(Cl)c(C(=O)N[C@@H](CN[C@H]2CC[C@@H](N)CC2)Cc2ccc(C#N)cc2)cc1-c1ccc(CN[C@H](C)c2ccc(C)cc2)o1	enzyme activity, inhibitor	1 µM	remaining activity	102%
COc1cc(Nc2cnc(C#N)c(O[C@H](C)CN(C)C)n2)ncc1-c1cnn(C)c1	enzyme activity, inhibitor, radiometric	1 µM	remaining activity	89%
